XBP1 UPR activ: activators of adaptive XBP1 UPR arm, primary screen, cell-based, CHO-XBP1 luciferase reporter, luminescence, uHTS. IRE1-XBP1 UPR activation; percent of tunicamycin response, DMSO as zero. activation, % at 20 µM. 330,000 compounds, 0.33% hits;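 active = versus positive control, 20 µM dose yields 30% or more activation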
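assay system = CHO-XBP1 luciferase reporter cells | amount = 1000 cells/well | buffer or medium = F12 plus 10% FBS | compound dosing = single point, 20 µM final compound, 1% DMSO | incubation = 16-18 h cell attachment at 37 °C, then 6 h compound exposure | detection = Steady-Glo luminescence read | controls = tunicamycin 10 µg/mL and vehicle-only wells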
CHOP inh: inhibitors of CHOP promoter induction, primary screen, cell-based, unfolded protein response, luciferase reporter; inhibition, % at 10 µM; 220,000 compounds, 3.8% hits; CHO-K1 CHOP-promoter luciferase, tunicamycin-induced, 15-18 h;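 active = compounds that reduced the stress-induced luciferase reporter signal by more than about 70% of percent inhibition, limit read from the data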
UPR CHOP act: activators of apoptotic CHOP UPR arm, primary screen, cell-based, CHO-CHOP luciferase reporter, luminescence, uHTS. 330,000 compounds, 0.34% hits. activation, % at 10 µM. UPR activation; percent of tunicamycin response over DMSO baseline;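 active = at 10 µM dose, activation of 40% or more, normalized to positive control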
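Evaluation: % reporter activation, DMSO baseline versus tunicamycin full activation; System: CHO-CHOP luciferase reporter cell line; Input: 500 cells/well; Incubation: 6 h compound treatment, 37 °C; Measured by: Steady-Glo luciferase luminescence; Dosing: one dose, 10 µM in 0.5% DMSO; Buffer or medium: F12 medium, 10% FBS; Benchmarks: positive tunicamycin 10 µg/mL, negative DMSO alone.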
Jurkat NFkB inh: inhibitors of induced NF-kB luciferase reporter, primary screen, TCR NF-kB activation inhibitor project, cell-based, luminescence, uHTS | Jurkat, PMA/ionomycin-induced NF-kB luciferase reporter | inhibition, % at 4 µM | 330,000 compounds, 0.53% hits; in the data active = inhibition above about 50%
697 NFkB inh: inhibitors of PMA/ionomycin-induced NF-kB reporter, 697 cells, primary screen, B-cell NF-kB inhibitor project, cell-based, luminescence, uHTS | inhibition, % at 4 µM | 330,000 compounds, 0.33% hits | 697 B-cell NF-kB luciferase reporter, 16 h; in the data active = inhibition above about 35%
CHOP confirm: retest of CHOP induction inhibitors, confirmation, cell-based; 2,100 compounds, 45% hits; inhibition, % at 10 µM; shares compounds with CHOP inh; AID 504437, 2011; CHO-CHOP promoter luciferase reporter, tunicamycin-induced, luminescence;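 active = mean of three repeat readings of reporter signal inhibition above a set limit, cut at about 70% in these data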
Large screens that a line does not name were inactive (follow-up assays come after a bar, where shown). This is one part of a sample in which hits are shown more often than they occur.

CNc1nc(-c2ccccc2)[n+](-c2ccc(C)cc2)s1	CHOP inh 97 (no result: XBP1 UPR activ, UPR CHOP act, Jurkat NFkB inh, 697 NFkB inh) | CHOP confirm inactive
OCC1(Cc2ccccc2)CCCN(Cc2ccn[nH]2)C1 (centres undefined)	none
COc1ccc(OCC(=O)Nc2cccc(C(=O)Nc3ccccc3C(=O)O)c2)cc1	none
Cc1nn(-c2ccccc2)c(C)c1NC(=O)COC(=O)/C=C/c1ccccc1	none (no result: CHOP inh)
Cc1ccc(N=C2SC(C(=O)Nc3ccc(OC(F)(F)F)cc3)C(N)=C2C(=O)Nc2c(C)cc(C)cc2C)cc1 (centres undefined)	CHOP inh 105 (no result: XBP1 UPR activ, UPR CHOP act, Jurkat NFkB inh, 697 NFkB inh) | CHOP confirm 84
COC(=O)/C=C1\OC(c2ccccc2)=CC1=O	CHOP inh 108 | CHOP confirm inactive
CC(C)COC(=O)/C(C#N)=C/c1c[nH]c2ccccc12	CHOP inh 101 | CHOP confirm inactive
CC1=C(C)/C(=N\OC(=O)/C=C/c2ccccc2)C=CC1=O	CHOP inh 104 | CHOP confirm inactive
Cc1oc2ccc(NS(=O)(=O)c3ccc(C(C)(C)C)cc3)cc2c1C(=O)Nc1ccccc1	CHOP inh 107 | CHOP confirm inactive
CCCCC(CC)Cn1c(N)c(C#N)c2nc3ccccc3nc21 (centres undefined)	CHOP inh 100.9 | CHOP confirm 133.2
C=CC[n+]1c(-c2ccc(C)cc2)csc1Nc1c(C)n(C)n(-c2ccccc2)c1=O	none
S=C(NCCc1ccc(Cl)cc1)Nc1ccc(Cl)cc1Cl	CHOP inh 105 | CHOP confirm 95
Cc1ccc(C(=O)NC(=S)Nc2cccnc2Cl)cc1	none (no result: CHOP inh)
Cc1cc(C)n(CC(O)Cn2c3ccc(Cl)cc3c3cc(Cl)ccc32)c(=O)n1 (centres undefined)	none
Cc1ccc(CS(=O)(=O)c2ccc(C(=O)N3CCCCC3)cc2[N+](=O)[O-])cc1	none
S=C1NCN(Cc2ccco2)CN1	none
COc1ccc(-c2noc(N3CCC(C(=O)Nc4ccccc4F)CC3)n2)cc1	none (no result: CHOP inh)
Cc1ccc(Nc2nc(N)c([N+](=O)[O-])c(N3CCCC(C)C3)n2)cc1C (centres undefined)	CHOP inh 101.4 | CHOP confirm inactive
O=c1c2ccccc2nc(SCc2ccccc2Cl)n1Cc1ccccc1	none
CCCn1c(C2CC(=O)N(c3ccc(C)cc3)C2)nc2ccccc21 (centres undefined)	none
NC(=S)N=Nc1c(O)[nH]c2ccccc12	none
CCOc1ccc(/C(O)=C2/C(=O)C(=O)N(CCCN3CCOCC3)C2c2ccc(C)cc2)cc1C (centres undefined)	none (no result: CHOP inh)
CC(C)C[C@H](NC(=O)c1nc[nH]c1C(=O)NCC(=O)OC(C)(C)C)C(=O)OCc1ccccc1	CHOP inh 101 | CHOP confirm 114
CC(NO)/C(=N\O)c1cccs1 (centres undefined)	CHOP inh 106 | CHOP confirm inactive
Cn1c(=O)c2c(SCc3ccccn3)nc(C3CC3)nc2n(C)c1=O	none
Cc1ccc2[nH]c(O)c(N=NC(=O)CCc3ccccc3)c2c1Br	CHOP inh 107 | CHOP confirm 83
O=C(c1cccnc1)C1CCCN(Cc2nc(Cc3ccccc3)no2)C1 (centres undefined)	none
COc1ccc(CCNC(=O)CCS(=O)(=O)c2ccc3c(c2)NC(=O)CO3)cc1OC	none (no result: CHOP inh)
Nc1nc2c(nc(Br)n2C2OC3COP(=O)(O)O[C@@H]3C2O)c(=O)[nH]1 (some centres undefined)	none (no result: XBP1 UPR activ, UPR CHOP act, Jurkat NFkB inh, 697 NFkB inh)
CC(C)n1c(SCC(=O)NCc2ccco2)nnc1C1CC1	none (no result: CHOP inh)
Cc1cc(C)c2c(=O)n(CC(=O)Nc3ccc(Cl)cc3)sc2n1	CHOP inh 104 | CHOP confirm inactive
CC(C)n1c(SCC(=O)Nc2ccc(N3CCOCC3)cc2)nnc1-c1ccco1	none (no result: CHOP inh)
NC(=S)n1[nH]c(-c2ccc([N+](=O)[O-])cc2)c(N=Nc2cccc([N+](=O)[O-])c2)c1=O	CHOP inh 102.0 (no result: XBP1 UPR activ, UPR CHOP act, Jurkat NFkB inh, 697 NFkB inh) | CHOP confirm 98.4
Cc1nn(Cc2ccc(Cl)cc2)c(C)c1NC(=O)c1cc(-c2ccc3c(c2)OCO3)on1	CHOP inh 102 | CHOP confirm inactive
Cc1ccc2nc(NC(=O)CCn3c(=O)sc4ccccc43)sc2c1	CHOP inh 98 | CHOP confirm inactive
Cn1c(=O)[nH]c(=O)c2c1nc([N+](=O)[O-])n2Cc1ccccc1	CHOP inh 106 | CHOP confirm 121
O=c1c2c([N+](=O)[O-])cc([N+](=O)[O-])cc2sn1-c1ccc(Br)cc1	CHOP inh 96.6 | CHOP confirm inactive
CC(NC(=O)CCCCCNC(=O)N1CCn2c1nc1ccccc12)c1ccccc1 (centres undefined)	none (no result: CHOP inh)
Nc1c(C(=O)Nc2ccccc2F)sc2nc(-c3cccnc3)ccc12	CHOP inh 97.2 | CHOP confirm 77.1
COc1ccc(/C=C/C(=O)C2C(=O)C=C(C)OC2=O)cc1O (centres undefined)	none
CCOc1cccc(CNc2ccc(O)cc2)c1OCc1ccc(Cl)cc1Cl	CHOP inh 101 | CHOP confirm 112
Cc1ccc(N2C(=O)C(Cl)=C(NCc3ccccc3)C2=O)c(C)c1	none
N#Cc1nc(Cc2ccccc2)oc1NCc1cccnc1	none
O=C(NC1CCCCNC1=O)c1ccco1 (centres undefined)	none (no result: CHOP inh)
O=C(c1nc2ccccn2c1CN1CCC(Cc2ccccc2)CC1)N1CCCC1	none
COc1ccccc1NS(=O)(=O)c1ccc2oc(SCc3ccc(F)cc3)nc2c1	none
COc1ccc2cc(C3(C)NC(=O)N(CC(=O)N4CCCCC4)C3=O)ccc2c1 (centres undefined)	none (no result: CHOP inh)
Cc1ccc(NC(=O)C2CCN(S(C)(=O)=O)CC2)cc1Cl	none (no result: CHOP inh)
FC(F)(F)c1cc(-c2cccs2)nc(-n2cc(Br)cn2)n1	CHOP inh 97 | CHOP confirm 73
COC(=O)c1[nH]nc(-c2ccccc2)c1-c1ccccc1	none (no result: CHOP inh)
CN1CCN(C2=C(Cl)C(=O)C(c3cnc(N4CCCCC4)s3)=C(Cl)C2=O)CC1	CHOP inh 100.4 | CHOP confirm inactive
CC1CCC(n2c(=S)[nH]c3ccccc3c2=O)CC1 (centres undefined)	CHOP inh 103 | CHOP confirm 104
Cc1ccccc1OCc1nc(-c2ccccc2)no1	CHOP inh 100 | CHOP confirm inactive
CNCC(O)COc1ccccc1 (centres undefined)	CHOP inh 104.1 | CHOP confirm inactive
